Blank lines part the entries; values can stand above or below the compound they belong to. Active and inactive are the calls of the source. No cut-off for these calls is given here.
Assays:
[1] = target: T1, Glycogen phosphorylase, liver form (Rattus norvegicus, UniProt P09811); experiment: Inhibition of glycogen phosphorylase in Wistar rat hepatocytes assessed as decrease in glucagon stimulated glucose release after 3 hrs by glucose oxidase method; type: cell-based, Hepatocyte
T1 sequence (P09811 whole entry): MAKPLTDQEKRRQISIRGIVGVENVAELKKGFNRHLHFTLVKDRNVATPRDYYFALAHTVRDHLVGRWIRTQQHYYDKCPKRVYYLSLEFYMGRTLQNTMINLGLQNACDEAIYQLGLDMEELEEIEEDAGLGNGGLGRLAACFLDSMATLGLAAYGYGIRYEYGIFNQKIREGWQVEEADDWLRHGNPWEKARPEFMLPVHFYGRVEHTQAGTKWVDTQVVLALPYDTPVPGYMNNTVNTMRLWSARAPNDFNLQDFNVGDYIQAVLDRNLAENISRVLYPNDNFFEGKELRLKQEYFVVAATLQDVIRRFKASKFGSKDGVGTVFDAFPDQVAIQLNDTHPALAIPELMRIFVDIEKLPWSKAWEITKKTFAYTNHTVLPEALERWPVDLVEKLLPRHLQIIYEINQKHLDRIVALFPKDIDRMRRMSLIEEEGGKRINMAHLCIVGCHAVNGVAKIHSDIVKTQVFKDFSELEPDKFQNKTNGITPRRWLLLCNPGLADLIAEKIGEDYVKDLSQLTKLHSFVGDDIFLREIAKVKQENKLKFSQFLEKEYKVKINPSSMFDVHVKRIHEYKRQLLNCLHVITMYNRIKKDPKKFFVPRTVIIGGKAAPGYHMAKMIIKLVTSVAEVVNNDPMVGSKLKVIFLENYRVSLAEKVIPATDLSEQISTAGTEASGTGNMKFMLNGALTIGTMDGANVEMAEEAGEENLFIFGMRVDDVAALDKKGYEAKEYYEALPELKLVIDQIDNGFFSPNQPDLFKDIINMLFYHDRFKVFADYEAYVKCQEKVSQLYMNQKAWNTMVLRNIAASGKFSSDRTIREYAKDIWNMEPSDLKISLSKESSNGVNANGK
Procedure, shortened: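 Hepatocytes from male Wistar rats (160-220 g) isolated by two-step perfusion, viability >75%. Seeded at 830,000 cells/well, then cultured 24 h with 100 nM dexamethasone. Incubated 3 h in Hepes-bicarbonate buffer pH 7.4 with 0.1% BSA, 100 nM glucagon and inhibitor at several concentrations. Supernatant glucose measured by glucose oxidase (A492). IC50 taken from % of glucagon-stimulated value, mean of three independent experiments.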

[2] = target: T2, Glycogen phosphorylase, liver form (Homo sapiens, UniProt P06737); experiment: Inhibition of glycogen phosphorylase in human hepatocytes assessed as glucagon stimulated glycogen content after 3 hrs by colorimetric GOD method; type: cell-based, Hepatocyte
T2 sequence (P06737 whole entry): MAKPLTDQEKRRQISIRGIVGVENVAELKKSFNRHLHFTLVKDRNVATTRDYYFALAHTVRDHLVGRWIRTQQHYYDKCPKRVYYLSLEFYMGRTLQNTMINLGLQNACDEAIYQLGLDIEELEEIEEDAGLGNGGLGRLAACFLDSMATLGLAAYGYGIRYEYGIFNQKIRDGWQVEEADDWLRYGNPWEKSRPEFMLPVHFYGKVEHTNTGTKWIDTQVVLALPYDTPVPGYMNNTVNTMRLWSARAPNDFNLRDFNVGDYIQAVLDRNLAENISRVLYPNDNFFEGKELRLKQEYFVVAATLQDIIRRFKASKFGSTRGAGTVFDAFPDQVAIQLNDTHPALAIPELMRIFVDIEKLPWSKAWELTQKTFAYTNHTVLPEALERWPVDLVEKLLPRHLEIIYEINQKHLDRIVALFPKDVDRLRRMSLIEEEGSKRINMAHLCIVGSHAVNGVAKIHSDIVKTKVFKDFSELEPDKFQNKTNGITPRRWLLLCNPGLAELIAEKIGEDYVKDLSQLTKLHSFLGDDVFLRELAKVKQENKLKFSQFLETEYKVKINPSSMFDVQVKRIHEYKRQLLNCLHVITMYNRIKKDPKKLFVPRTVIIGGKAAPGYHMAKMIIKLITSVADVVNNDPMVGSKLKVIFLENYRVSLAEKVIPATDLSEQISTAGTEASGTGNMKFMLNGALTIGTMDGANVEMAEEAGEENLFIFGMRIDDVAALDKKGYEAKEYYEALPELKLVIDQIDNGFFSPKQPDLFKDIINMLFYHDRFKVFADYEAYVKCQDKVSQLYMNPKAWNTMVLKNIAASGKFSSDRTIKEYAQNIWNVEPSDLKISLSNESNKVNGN
Procedure, shortened: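 Human hepatocytes, glycogen-loaded 20 h, then 3 h in glucose-free DMEM with 100 nM glucagon and inhibitor. Washed cells digested with amyloglucosidase (0.75 UI/mL, acetate pH 4.8) for 2 h at 40 °C. Released glucose quantified by glucose oxidase. IC50 from % of glucagon-stimulated glycogen, triplicates across 3-5 cultures.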

[3] = target: T2, Glycogen phosphorylase, liver form; experiment: Inhibition of glycogen phosphorylase in human hepatocytes assessed as decrease in glucagon stimulated glucose release after 3 hrs by glucose oxidase method; type: cell-based, Hepatocyte
Procedure, shortened: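 Human hepatocytes isolated by two-step perfusion of surgical liver pieces and seeded at 1×10⁶/well. Glycogen-loaded for 20 h in medium containing insulin, dexamethasone and 4.5 g/L glucose. Then 3 h in glucose-free DMEM with 100 nM glucagon and inhibitor at several concentrations. Supernatant glucose measured by glucose oxidase (A492). IC50 from % of glucagon-stimulated value, triplicates across 3-5 cultures.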

[4] = target: T3, Glycogen phosphorylase, muscle form (Oryctolagus cuniculus, UniProt P00489); experiment: Inhibition of rabbit muscle glycogen phosphorylase b
T3 sequence (P00489 whole entry): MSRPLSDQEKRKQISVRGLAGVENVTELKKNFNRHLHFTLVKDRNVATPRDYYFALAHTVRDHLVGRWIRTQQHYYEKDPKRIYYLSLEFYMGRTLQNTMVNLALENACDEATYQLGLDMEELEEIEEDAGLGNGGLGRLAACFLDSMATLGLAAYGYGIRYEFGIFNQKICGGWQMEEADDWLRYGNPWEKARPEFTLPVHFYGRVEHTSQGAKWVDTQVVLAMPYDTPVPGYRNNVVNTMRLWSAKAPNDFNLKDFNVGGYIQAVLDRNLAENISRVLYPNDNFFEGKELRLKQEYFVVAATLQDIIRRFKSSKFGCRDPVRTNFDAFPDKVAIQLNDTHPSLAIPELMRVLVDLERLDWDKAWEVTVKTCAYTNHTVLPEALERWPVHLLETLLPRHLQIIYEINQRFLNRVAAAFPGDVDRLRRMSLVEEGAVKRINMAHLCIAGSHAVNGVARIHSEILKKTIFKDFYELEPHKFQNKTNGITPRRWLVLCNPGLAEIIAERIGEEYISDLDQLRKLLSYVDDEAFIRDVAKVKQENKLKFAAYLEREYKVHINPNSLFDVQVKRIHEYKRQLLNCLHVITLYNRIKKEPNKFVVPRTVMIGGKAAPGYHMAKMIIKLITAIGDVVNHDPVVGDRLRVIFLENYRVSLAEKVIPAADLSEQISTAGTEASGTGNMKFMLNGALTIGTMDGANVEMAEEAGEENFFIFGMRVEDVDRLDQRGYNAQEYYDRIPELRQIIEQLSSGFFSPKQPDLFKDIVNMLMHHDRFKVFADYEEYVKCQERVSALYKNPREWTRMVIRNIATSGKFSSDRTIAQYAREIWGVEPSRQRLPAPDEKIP

[5] = target: T3, Glycogen phosphorylase, muscle form; experiment: Competitive inhibition of rabbit muscle glycogen phosphorylase b by Lineweaver-Burk plot analysis in presence of glucose 1-phosphate
Rattus norvegicus [6] = experiment: Anti-hyperglycemic activity in Zucker fa/fa rat model assessed as decrease in liver glucose production at 30 mg/kg, po administered as single dose for 20 mins followed by glucagon challenge measured for 45 mins by glucose oxidase method; type: functional; set-up: scale not given: the % may be the effect or the level left
Procedure, shortened: (§1)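 Acute glucagon challenge in male Zucker fa/fa rats, 10-13 weeks old, 3 treated and 3 vehicle per experiment. Single oral dose (7.5-90 mg/kg range; vehicle 4-5 mL/kg po) given 65 min before the final blood glucose reading. Glucagon 200 µg/kg SC. Tail-vein plasma taken at 0, 10, 20 and 45 min, glucose by glucose oxidase. Hepatic glucose production read as 45-min AUC.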

Rattus norvegicus [7] = experiment: Anti-hyperglycemic activity in Zucker fa/fa rat model assessed as decrease in liver glucose production at 60 mg/kg, po administered as single dose for 20 mins followed by glucagon challenge measured for 45 mins by glucose oxidase method; type: functional; set-up: scale not given: the % may be the effect or the level left; procedure, shortened: as §1
Rattus norvegicus [8] = experiment: Anti-hyperglycemic activity in po dosed Zucker fa/fa rat model assessed as decrease in liver glucose production administered 20 mins followed by glucagon challenge measured for 45 mins by glucose oxidase method; type: functional, organism-based; procedure, shortened: as §1
Rattus norvegicus [9] = experiment: Anti-hyperglycemic activity in Zucker fa/fa rat model assessed as decrease in hepatic glucose production at 30 mg/kg, po administered for 4 days followed by glucagon challenge for 2 days measured for 45 mins; type: functional; set-up: scale not given: the % may be the effect or the level left
Procedure, shortened: (§2)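 Male Zucker fa/fa rats, 10-13 weeks old, after 5 days of stabilization; 3 dosed and 3 vehicle controls. Daily oral dosing at 30 mg/kg for 4 days, then glucagon challenge (200 µg/kg, scapular SC). Tail-vein blood taken at 0, 10, 20 and 45 min. Plasma glucose by glucose oxidase, insulin by radioimmunoassay, each expressed as delta from basal. Glucose output given as 45-min AUC.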

Rattus norvegicus [10] = experiment: Anti-hyperglycemic activity in Zucker fa/fa rat model assessed as decrease in insulin output at 30 mg/kg, po administered for 4 days followed by glucagon challenge for 2 days measured for 45 mins; type: functional, organism-based; procedure, shortened: as §2
Rattus norvegicus [11] = experiment: Anti-hyperglycemic activity in glucagon challenged Zucker fa/fa rat model assessed as decrease in glycaemia at 30 mg/kg, po administered for 6 days measured for 60 mins post last dose by OGTT relative to control; type: functional, organism-based
Procedure, shortened: (§3)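 Zucker fa/fa rats received 30 mg/kg po daily for 6 days, with a glucagon challenge after day 4. They were then fasted overnight and given an OGTT (glucose 3 g/kg). Tail-vein plasma glucose measured by glucose oxidase and insulin by radioimmunoassay, each expressed as delta from basal per rat.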

Rattus norvegicus [12] = experiment: Anti-hyperglycemic activity in Zucker fa/fa rat model assessed as decrease in liver glucose production at 15 mg/kg, po administered as single dose for 20 mins followed by glucagon challenge measured for 45 mins by glucose oxidase method; type: functional; set-up: scale not given: the % may be the effect or the level left; procedure, shortened: as §1
Rattus norvegicus [13] = experiment: Anti-hyperglycemic activity in glucagon challenged Zucker fa/fa rat model assessed as decrease in insulinemia at 30 mg/kg, po administered for 6 days measured for 60 mins post last dose by OGTT relative to control; type: functional, organism-based; procedure, shortened: as §3
Rattus norvegicus [14] = experiment: Anti-hyperglycemic activity in Zucker fa/fa rat model assessed as decrease in liver glucose production at 7.5 mg/kg, po administered as single dose for 20 mins followed by glucagon challenge measured for 45 mins by glucose oxidase method; type: functional; set-up: scale not given: the % may be the effect or the level left; procedure, shortened: as §1

Compound: OC[C@H]1O[C@@]2(CC(c3ccc4c(c3)OCO4)=NO2)[C@H](O)[C@@H](O)[C@@H]1O
IC50 [1]: > 100 µM
IC50 [2]: > 100 µM
IC50 [3]: > 100 µM
IC50 [4]: 81.3 µM

Compound: OC[C@H]1O[C@@]2(CC(c3c[nH]c4ccccc34)=NO2)[C@H](O)[C@@H](O)[C@@H]1O
IC50 [4]: 800 µM

Compound: OC[C@H]1O[C@@]2(CC(c3ccc4c(c3)OCCO4)=NO2)[C@H](O)[C@@H](O)[C@@H]1O
IC50 [1]: > 100 µM
IC50 [2]: > 100 µM
IC50 [3]: > 100 µM
IC50 [4]: 13.3 µM

Compound: CSc1ccc(C2=NO[C@@]3(C2)O[C@H](CO)[C@@H](O)[C@H](O)[C@H]3O)cc1
IC50 [1]: > 100 µM
IC50 [2]: > 100 µM
IC50 [3]: > 100 µM
IC50 [4]: 5.6 µM

Compound: COc1ccc2cc(C3=NO[C@@]4(C3)O[C@H](CO)[C@@H](O)[C@H](O)[C@H]4O)ccc2c1
IC50 [4]: 27.7 µM

Compound: O=C1CNC(=O)[C@@]2(N1)O[C@H](CO)[C@@H](O)[C@H](O)[C@H]2O
Ki [5]: 59.7 µM

Compound: OC[C@H]1O[C@@]2(CC(c3cc4ccccc4s3)=NO2)[C@H](O)[C@@H](O)[C@@H]1O
IC50 [4]: 10 µM

Compound: OC[C@H]1O[C@@]2(CC(c3nc4ccccc4s3)=NO2)[C@H](O)[C@@H](O)[C@@H]1O
IC50 [4]: 6.1 µM

Compound: COc1cc(OC)cc(C2=NO[C@@]3(C2)O[C@H](CO)[C@@H](O)[C@H](O)[C@H]3O)c1
IC50 [1]: > 100 µM
IC50 [2]: > 100 µM
IC50 [3]: > 100 µM
IC50 [4]: 325 µM

Compound: OC[C@H]1O[C@@]2(CC(c3ccc4cc(O)ccc4c3)=NO2)[C@H](O)[C@@H](O)[C@@H]1O
IC50 [1]: 30.1 µM
IC50 [2]: 13.8 µM
IC50 [3]: 22.2 µM
IC50 [4]: 1.54 µM

Further lines, with some results ahead:

IC50 [4]: 280 µM
Compound: OC[C@H]1O[C@@]2(CC(c3cc4ccccc4[nH]3)=NO2)[C@H](O)[C@@H](O)[C@@H]1O

IC50 [1]: 13.6 µM
IC50 [2]: 2.38 µM
IC50 [3]: 2.5 µM
Compound: CC(=O)OC[C@H]1O[C@@]2(CC(c3ccc4ccccc4c3)=NO2)[C@H](OC(C)=O)[C@@H](OC(C)=O)[C@@H]1OC(C)=O

IC50 [4]: 25 µM
Compound: OC[C@H]1O[C@@]2(CC(c3cc4ccccc4o3)=NO2)[C@H](O)[C@@H](O)[C@@H]1O

Activity (Rattus norvegicus [8]): Dose-dependent effect
IC50 [1]: 36 µM
IC50 [2]: 14.2 µM
IC50 [3]: 20 µM
Compound: OC[C@H]1O[C@@]2(CC(c3ccc4ccccc4c3)=NO2)[C@H](O)[C@@H](O)[C@@H]1O
Activity (Rattus norvegicus [6]): 30%
Activity (Rattus norvegicus [7]): 33%
Activity (Rattus norvegicus [9]): 19%
Activity (Rattus norvegicus [10]): Active
Activity (Rattus norvegicus [11]): inactive
Activity (Rattus norvegicus [12]): 18%
Activity (Rattus norvegicus [13]): Active
Activity (Rattus norvegicus [14]): 3%

IC50 [1]: > 100 µM
IC50 [2]: > 100 µM
IC50 [3]: > 100 µM
IC50 [4]: 80.5 µM
Compound: OC[C@H]1O[C@@]2(CC(c3cc4ccccc4c4ccccc34)=NO2)[C@H](O)[C@@H](O)[C@@H]1O
